Reference: ChEMBL document CHEMBL1121365, “N,N'-Dialkylbis(dichlorophenyl)ethylenediamines and -imidazolidines: relationship between structure and estradiol receptor affinity” (J Med Chem, 1980)

Legend:
[1] = target: T1, Estrogen receptor (Rattus norvegicus) (UniProt P06211+Q62986); assay: In vitro affinity for rat Estrogen receptor; type: protein assay
[2] = target: T2, Estrogen receptor (Mus musculus) (UniProt O08537+P19785); assay: (§1) Uterotrophic effect in immature mice as uterine dry weight(mg) relative to body weight(g) at 500 ug/day dose; type: functional, tissue-based; conditions: Uterus
Procedure, shortened: (§2)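 Dorfman uterine weight test for estrogenic and antiestrogenic activity. Compounds were dissolved in arachis oil and given subcutaneously. Uterine weight was the read-out.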

[3] = target: T2, Estrogen receptor (Mus musculus); assay: (§3) Uterotrophic effect in immature mice as uterine dry weight(mg) relative to body weight(g) at 0 ug/day dose; type: functional, tissue-based; conditions: Uterus; procedure, shortened: as §2
[4] = target: T2, Estrogen receptor (Mus musculus); assay: (§4) Uterotrophic effect in immature mice as uterine dry weight(mg) relative to body weight(g) at 1000 ug/day dose; type: functional, tissue-based; conditions: Uterus, in the assay text read “100 ug/day” for “1000 ug/day”; procedure, shortened: as §2
[5] = target: T2, Estrogen receptor (Mus musculus); assay: (§5) Uterotrophic effect in immature mice as uterine dry weight(mg) relative to body weight(g) at 2500 ug/day dose; type: functional, tissue-based; conditions: Uterus; procedure, shortened: as §2
[6] = target: T1, Estrogen receptor (Rattus norvegicus); assay: In vitro association constant when complexed with the Estrogen receptor in Sprague-Dawley rat; Inhibition less than 10% at a ratio of [3H]estradiol/substance of 10e-4 M; type: protein assay
[7] = target: T2, Estrogen receptor (Mus musculus); assay: Uterotrophic effect in immature mice as uterine dry weight(mg) relative to body weight(g) at 5000 ug/day dose; type: functional, tissue-based; conditions: Uterus; procedure, shortened: as §2
[8] = target: T2, Estrogen receptor (Mus musculus); assay: Uterotrophic effect in immature mice as uterine dry weight(mg) relative to body weight(g) at 20 ug/day dose; type: functional, tissue-based; conditions: Uterus; procedure, shortened: as §2
[9] = target: T2, Estrogen receptor (Mus musculus); assay: Uterotrophic effect in immature mice as uterine dry weight(mg) relative to body weight(g) at 100 ug/day dose; type: functional, tissue-based; conditions: Uterus
Procedure, shortened: (§6)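 Dorfman uterine weight test for estrogenic and antiestrogenic properties. Compounds were dissolved in arachis oil and given sc. Other details are in an earlier paper.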

[10] = target: T2, Estrogen receptor (Mus musculus); assay: as §3; type: functional, tissue-based; conditions: Uterus; procedure, shortened: as §6; remark: listed apart in the source
[11] = target: T2, Estrogen receptor (Mus musculus); assay: as §5; type: functional, tissue-based; conditions: Uterus; procedure, shortened: as §6; remark: listed apart in the source
[12] = target: T2, Estrogen receptor (Mus musculus); assay: as §4; type: functional, tissue-based; conditions: Uterus; procedure, shortened: as §6
[13] = target: T2, Estrogen receptor (Mus musculus); assay: as §1; type: functional, tissue-based; conditions: Uterus; procedure, shortened: as §6; remark: listed apart in the source
[14] = target: T2, Estrogen receptor (Mus musculus); assay: Uterotrophic effect in immature mice as uterine dry weight(mg) relative to body weight(g) at 400 ug/day dose; type: functional, tissue-based; conditions: Uterus; procedure, shortened: as §2
[15] = target: T2, Estrogen receptor (Mus musculus); assay: Uterotrophic effect in immature mice as uterine dry weight(mg) relative to body weight(g) at 24 ug/day dose; type: functional, tissue-based; conditions: Uterus; procedure, shortened: as §2
[16] = target: T2, Estrogen receptor (Mus musculus); assay: Uterotrophic effect in immature mice as uterine dry weight(mg) relative to body weight(g) at 2400 ug/day dose; type: functional, tissue-based; conditions: Uterus; procedure, shortened: as §2
[17] = target: T2, Estrogen receptor (Mus musculus); assay: Uterotrophic effect in immature mice as uterine dry weight(mg) relative to body weight(g) at 80 ug/day dose; type: functional, tissue-based; conditions: Uterus; procedure, shortened: as §2

T2 sequence (O08537 whole entry, looked up): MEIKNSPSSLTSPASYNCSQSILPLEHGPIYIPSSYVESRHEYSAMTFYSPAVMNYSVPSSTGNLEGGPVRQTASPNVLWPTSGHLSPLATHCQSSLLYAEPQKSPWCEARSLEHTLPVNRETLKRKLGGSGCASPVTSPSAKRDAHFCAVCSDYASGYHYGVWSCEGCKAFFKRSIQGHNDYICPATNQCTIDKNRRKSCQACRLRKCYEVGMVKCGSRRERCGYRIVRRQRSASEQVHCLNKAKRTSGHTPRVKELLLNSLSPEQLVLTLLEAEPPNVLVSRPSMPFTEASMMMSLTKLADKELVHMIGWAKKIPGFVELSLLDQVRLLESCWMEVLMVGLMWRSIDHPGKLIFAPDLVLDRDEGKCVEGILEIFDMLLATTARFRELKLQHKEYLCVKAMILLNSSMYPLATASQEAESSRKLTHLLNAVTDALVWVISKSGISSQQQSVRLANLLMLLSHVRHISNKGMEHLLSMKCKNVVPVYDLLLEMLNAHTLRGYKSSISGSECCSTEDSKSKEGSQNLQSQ
T2 sequence (P19785 whole entry, looked up): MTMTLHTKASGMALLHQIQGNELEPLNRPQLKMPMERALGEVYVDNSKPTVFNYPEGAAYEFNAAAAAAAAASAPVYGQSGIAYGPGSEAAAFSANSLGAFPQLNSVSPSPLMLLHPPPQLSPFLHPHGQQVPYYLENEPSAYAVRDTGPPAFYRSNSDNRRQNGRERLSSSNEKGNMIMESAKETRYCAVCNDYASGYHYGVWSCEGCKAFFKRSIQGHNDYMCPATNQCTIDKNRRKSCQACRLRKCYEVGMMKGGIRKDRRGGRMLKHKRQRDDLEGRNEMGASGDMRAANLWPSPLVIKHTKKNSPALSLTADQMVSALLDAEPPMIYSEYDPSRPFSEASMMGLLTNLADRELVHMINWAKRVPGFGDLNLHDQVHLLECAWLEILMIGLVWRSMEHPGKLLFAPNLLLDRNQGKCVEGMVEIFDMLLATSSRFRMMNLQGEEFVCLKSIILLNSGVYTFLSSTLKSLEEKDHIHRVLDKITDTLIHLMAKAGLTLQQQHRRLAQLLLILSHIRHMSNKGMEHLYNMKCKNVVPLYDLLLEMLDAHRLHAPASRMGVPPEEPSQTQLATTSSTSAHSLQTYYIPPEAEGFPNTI

Compound	Ka [1]	inhibition [6] [%]	also measured
CC[C@H](c1ccc(O)cc1)[C@@H](CC)c1ccc(O)cc1	8.3e+08		
CCCCNC(c1c(Cl)cccc1Cl)C(NCCCC)c1c(Cl)cccc1Cl (stereo in doubt)		< 10	
CCCCNC(c1ccc(Cl)c(Cl)c1)C(NCCCC)c1ccc(Cl)c(Cl)c1 (stereo in doubt)		< 10	
CCCCNC(c1ccc(Cl)cc1Cl)C(NCCCC)c1ccc(Cl)cc1Cl (stereo in doubt)		< 10	
CCCNC(c1c(Cl)cccc1Cl)C(NCCC)c1c(Cl)cccc1Cl (stereo in doubt)	2.3e+06		Effect [2]: 22.6; Effect [3]: 12.9; Effect [8]: 14.8; Effect [4]: 17.5; Effect [5]: 31.3
CCCNC(c1ccc(Cl)cc1Cl)C(NCCC)c1ccc(Cl)cc1Cl (stereo in doubt)		< 10	
CCNC(c1c(Cl)cccc1Cl)C(NCC)c1c(Cl)cccc1Cl (stereo in doubt)	670000		Effect [9]: 22.7; Effect [10]: 12.8; Effect [11]: 35.6; Effect [12]: 27.4; Effect [13]: 23.5
CCNC(c1cc(Cl)cc(Cl)c1)C(NCC)c1cc(Cl)cc(Cl)c1 (stereo in doubt)		< 10	
CCNC(c1ccc(Cl)c(Cl)c1)C(NCC)c1ccc(Cl)c(Cl)c1 (stereo in doubt)		< 10	
CCNC(c1ccc(Cl)cc1Cl)C(NCC)c1ccc(Cl)cc1Cl (stereo in doubt)		< 10	
CNC(c1c(Cl)cccc1Cl)C(NC)c1c(Cl)cccc1Cl (stereo in doubt)	91000		
CNC(c1ccc(Cl)cc1Cl)C(NC)c1ccc(Cl)cc1Cl (stereo in doubt)		< 10	
CNC(c1ccc(Cl)cc1Cl)C(NC)c1ccc(Cl)cc1Cl (stereo in doubt; 2a (d,l))		< 10	
CCNC(c1ccc(Cl)cc1Cl)C(NCC)c1ccc(Cl)cc1Cl (stereo in doubt; 2b (d,l))		< 10	
CCCNC(c1ccc(Cl)cc1Cl)C(NCCC)c1ccc(Cl)cc1Cl (stereo in doubt; 2c (d,l))		< 10	
CCCCNC(c1ccc(Cl)cc1Cl)C(NCCCC)c1ccc(Cl)cc1Cl (stereo in doubt; 2d (d,l))		< 10	
CNC(c1c(Cl)cccc1Cl)C(NC)c1c(Cl)cccc1Cl (stereo in doubt; 2e (d,l))	140000		
CCNC(c1c(Cl)cccc1Cl)C(NCC)c1c(Cl)cccc1Cl (stereo in doubt; 2f (d,l))	130000		
CCCNC(c1c(Cl)cccc1Cl)C(NCCC)c1c(Cl)cccc1Cl (stereo in doubt; 2g (d,l))	830000		Effect [2]: 27.1; Effect [3]: 12.9; Effect [8]: 15.5; Effect [4]: 19.6
CCCCNC(c1c(Cl)cccc1Cl)C(NCCCC)c1c(Cl)cccc1Cl (stereo in doubt; 2h (d,l))		< 10	
CCNC(c1ccc(Cl)c(Cl)c1)C(NCC)c1ccc(Cl)c(Cl)c1 (stereo in doubt; 2i (d,l))		< 10	
CCCCNC(c1ccc(Cl)c(Cl)c1)C(NCCCC)c1ccc(Cl)c(Cl)c1 (stereo in doubt; 2k (d,l))		< 10	
CCNC(c1cc(Cl)cc(Cl)c1)C(NCC)c1cc(Cl)cc(Cl)c1 (stereo in doubt; 21 (d,l))		< 10	

Second part, led by results:

Ka [1]	inhibition [6] [%]	Compound	also measured
200000		CCN1CN(CC)C(c2c(Cl)cccc2Cl)C1c1c(Cl)cccc1Cl (cis isomer)	Effect [2]: 19.7; Effect [3]: 12.8; Effect [4]: 17.1; Effect [5]: 22.3
	< 10	CCN1CN(CC)C(c2cc(Cl)cc(Cl)c2)C1c1cc(Cl)cc(Cl)c1 (cis isomer)	
320000		CCCN1CN(CCC)C(c2c(Cl)cccc2Cl)C1c1c(Cl)cccc1Cl (stereo in doubt)	Effect [2]: 16.2; Effect [3]: 12.8; Effect [4]: 17.7; Effect [7]: 24.5; Effect [5]: 19.7
	< 10	CCN1CN(CC)C(c2ccc(Cl)c(Cl)c2)C1c1ccc(Cl)c(Cl)c1 (stereo in doubt)	
	< 10	CCN1CN(CC)C(c2ccc(Cl)cc2Cl)C1c1ccc(Cl)cc1Cl (stereo in doubt)	
	< 10	CCCCN1CN(CCCC)C(c2c(Cl)cccc2Cl)C1c1c(Cl)cccc1Cl (stereo in doubt; cis)	
180000		CN1CN(C)C(c2c(Cl)cccc2Cl)C1c1c(Cl)cccc1Cl (stereo in doubt; cis)	
	< 10	CCCCN1CN(CCCC)C(c2c(Cl)cccc2Cl)C1c1c(Cl)cccc1Cl (stereo in doubt; trans)	
480000		CN1CN(C)C(c2c(Cl)cccc2Cl)C1c1c(Cl)cccc1Cl (stereo in doubt; trans)	
1.6e+06		CCCN1CN(CCC)C(c2c(Cl)cccc2Cl)C1c1c(Cl)cccc1Cl (trans isomer)	Effect [2]: 28; Effect [3]: 12.9; Effect [8]: 19.6; Effect [4]: 21.4; Effect [5]: 43
200000		CCN1CN(CC)C(c2c(Cl)cccc2Cl)C1c1c(Cl)cccc1Cl (trans isomer)	Effect [3]: 14.9; Effect [14]: 38.1; Effect [15]: 22.8; Effect [16]: 46.2; Effect [17]: 24.2
	< 10	CCN1CN(CC)C(c2cc(Cl)cc(Cl)c2)C1c1cc(Cl)cc(Cl)c1 (trans isomer)	
	< 10	CCN1CN(CC)C(c2ccc(Cl)c(Cl)c2)C1c1ccc(Cl)c(Cl)c1 (trans isomer)	
	< 10	CCN1CN(CC)C(c2ccc(Cl)cc2Cl)C1c1ccc(Cl)cc1Cl (trans isomer)	
